Source: PubChem (The Scripps Research Institute Molecular Screening Center)
This is a sample that favours compounds with a hit; in the whole collection about 1.8% have one here.
M4 ag = agonists of human muscarinic M4 receptor (CHRM4); activation, % at 3 µM; CHO-K1 hM4/Gqi5, Fluo-8 calcium fluorescence; vehicle 0%, full acetylcholine response 100%; P08173; 360,000 tested, 0.14% active;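 active = activation above the run mean over all test wells plus 3 SD, cut at about 32% in these data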;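 note: peak over basal fluorescence ratio per well then scaled between controls; 0% = DMSO wells and 100% = acetylcholine at EC100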
Target sequence (P08173 whole entry, looked up): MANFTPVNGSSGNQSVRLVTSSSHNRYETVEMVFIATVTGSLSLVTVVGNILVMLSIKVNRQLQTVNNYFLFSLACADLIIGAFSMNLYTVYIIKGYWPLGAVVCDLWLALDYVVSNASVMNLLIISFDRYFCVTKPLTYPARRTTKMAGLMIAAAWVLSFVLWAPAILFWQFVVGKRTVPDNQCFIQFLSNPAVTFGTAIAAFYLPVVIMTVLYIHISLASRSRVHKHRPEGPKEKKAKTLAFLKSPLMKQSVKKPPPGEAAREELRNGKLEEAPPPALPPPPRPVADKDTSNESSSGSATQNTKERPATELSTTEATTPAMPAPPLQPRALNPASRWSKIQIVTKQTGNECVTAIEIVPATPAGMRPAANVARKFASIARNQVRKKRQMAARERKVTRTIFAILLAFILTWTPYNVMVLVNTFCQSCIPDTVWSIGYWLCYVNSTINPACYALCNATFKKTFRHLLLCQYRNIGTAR
CHRM4 PAM = potentiates acetylcholine response at human M4 receptor. 360,000 tested, 0.4% active. CHO-K1 hM4/Gqi5, Fluo-8 calcium fluorescence, ACh EC20; 0% = ACh EC20, 100% = maximal ACh. activation, % at 3 µM. AID 624126. P08173;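 active = activation above its plate's cutoff, the mean activation of sample wells plus 3 SD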
CHRM5 agonist = agonists of human muscarinic M5 receptor (CHRM5); AID 624037; 360,000 tested, 0.19% active; CHO-K1 hM5 cells, Fluo-8 calcium fluorescence; 0% DMSO wells, 100% maximal acetylcholine response; activation, % at 3 µM; P08912;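 active = activation above the run's mean over test compounds plus 3 SD, cut at about 23% in these data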;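 note: signal is peak over basal fluorescence ratio across the kinetic read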
CHRM5 antagonist = antagonists of human muscarinic M5 receptor (CHRM5). AID 624040. CHO-hM5 cells, Fluo-8 calcium fluorescence, ACh EC80. P08912. 360,000 tested, 0.59% active. inhibition, % at 3 µM;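 active = inhibition above a per-plate cutoff, the mean of that plate's test compounds plus 3 SD, cut at about 27% in these data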;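 note: 0% = acetylcholine EC80 with DMSO and 100% = DMSO without agonist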
M4 antag = blocks acetylcholine activation of human M4 receptor; AID 624125; P08173; 360,000 tested, 0.73% active; CHO-hM4 cells, ACh EC80, Fluo-8 calcium fluorescence; inhibition, % at 3 µM;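 active = inhibition above its plate's cutoff, the mean inhibition of sample wells plus 3 SD, cut at about 27% in these data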;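 note: 0% = acetylcholine EC80 with DMSO and 100% = DMSO without agonist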
M5 PAM = CHRM5 positive allosteric modulation | 360,000 tested, 0.3% active | CHO-K1 hM5, Fluo-8 calcium, ACh EC20 PAM; 0% = ACh EC20, 100% = ACh EC100 | P08912 | activation, % at 3 µM | AID 624038;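 active = activation above the run cutoff, the mean activation of all test compounds plus 3 SD, cut at about 18% in these data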
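System: CHO-K1 hM5 cells. Reagent: acetylcholine, EC20 level. Compound dosing: single dose, 3 µM nominal final test concentration. Timing: Post-acetylcholine fluorescence recording 140 s. Detection: Fluo-8 calcium fluorescence. Read-out: % activation, ACh-normalized. Benchmarks: ACh EC20 and EC100 wells. Repeats: singlicate, one well per test compound.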
Active calls of the source: *.

SMILES	M4 ag	CHRM4 PAM	CHRM5 agonist	CHRM5 antagonist	M4 antag	M5 PAM
CCC1CCCCN1S(=O)(=O)c1ccc([N+](=O)[O-])cc1 (configuration not stated)	-1	-14	-23	5	28*	-16
C/C(=N\NC(=O)CSc1nc2ccccc2s1)c1ccco1	1	5	1	8	2	21*
CCCCNC(=O)CSc1nc2ccc(Nc3nc(N4CCOCC4)nc(N4CCOCC4)n3)cc2s1	5	-14	3	12	-4	-8
O=C(Nc1ccc(Cl)c(Cl)c1)OCc1cccnc1	17	-17	5	31*	34*	-16
COc1ccc(C(=O)C2CCCN(C3Cc4ccccc4C3)C2)cc1OC (configuration not stated)	1	-18	-10	11	29*	-11
COC(=O)c1c(NC(C)=O)sc(C)c1C	0	-2	-6	-5	1	9
Cc1cc(O)c(-c2cc(O)c(C)cc2O)cc1O	2	-7	0	5	28*	-5
CCCNC(=O)c1ccc(N2CCC3(CC2)CC(c2cccc(Br)c2)=NO3)c([N+](=O)[O-])c1	11	-8	2	17	33*	-26
O=C(CCNc1ccc(Cc2ccncc2)cc1)c1cccc([N+](=O)[O-])c1	3	-19	-8	22	28*	-16
COc1cc(/C=C2/C(=O)CNC2=O)ccc1O	0	2	1	-3	1	6
Cc1cccc(-c2noc(-c3csc([C@@H]4C[C@H](O)[C@@H](CO)O4)n3)n2)c1	7	8	1	29*	-15	-10
COc1ccc(C2CC(c3ccc(Cl)cc3)=NN2C(C)=O)cc1 (configuration not stated)	12	12	6	31*	17	43*
CC(C)c1ccc(CNc2ncccn2)cc1	0	3	-4	8	2	0
O=C(Nc1cccc(Oc2ccccc2)c1)C1Cc2c(-c3cccc(F)c3)ccnc2O1 (configuration not stated)	0	5	0	3	2	0
CC1=CC(C)C2(COC(=O)Nc3ccccc3)COC(C)C1C2C (configuration not stated)	0	-1	-7	-21	-19	-7
COc1ccc(C=O)cc1COc1ccccc1F	0	21*	-2	1	-4	1
CCCCNc1c(-c2ccc(SC(C)CC)cc2)nc2ccccn12 (configuration not stated)	11	-12	-1	25	45*	-29
COCC(C)NC(=S)Nc1ccccc1[N+](=O)[O-] (configuration not stated)	1	5	5	-12	-1	20*
COC(=O)c1ccccc1NC(=O)c1onc(C)c1Cl	-1	2	-2	2	1	4
CCc1ccc(NC(=O)Cn2cc([N+](=O)[O-])nc2C)cc1	2	1	4	-3	1	21*
COc1cc2cc(C(c3nnnn3C3CCCC3)N(C)C3CCCCC3)c(=O)[nH]c2cc1OC (configuration not stated)	2	4	-2	-1	-8	-3
CCOc1ccc(NC(=O)Nc2cccc(C(=O)O)c2)cc1	6	5	-4	5	8	-1
CC(C)CN(C(=O)CCC(=O)OCc1ccc(Cl)cc1Cl)c1c(N)n(CC(C)C)c(=O)[nH]c1=O	2	2	2	5	-5	-1
CC(C)C[C@H]1CNC(=S)N1CC1CCN(CC2CCCC2)CC1	0	-6	-3	-3	-7	-15
CC(C)NC(=O)Cc1ccc(Br)cc1	1	10	-3	1	-3	-2
SMILES	M4 ag	CHRM4 PAM	CHRM5 agonist	CHRM5 antagonist	M4 antag	M5 PAM
Fc1ccc(N2CCN(Cc3cn[nH]c3-c3ccccc3)CC2)cc1	1	-7	7	4	-3	-3
Nc1[nH]n2c(=O)cc(-c3ccccc3)nc2c1N=Nc1ccccc1	0	-1	-2	11	14	0
CCOc1ccc(-n2nnc3c(=O)n(CC(=O)N4CCCc5ccccc54)cnc32)cc1	0	-18	-1	2	88*	-11
NS(=O)(=O)c1ccc(NC(=O)CCC(=O)c2ccc(Cl)s2)cc1	0	24*	-3	0	-9	5
O=C(C=C(C(=O)c1ccccc1)c1ccccc1)c1ccccc1	2	-6	-2	4	9	-6
N=C1N(/N=C/c2ccccc2)C(=Nc2ccccc2)C(=S)N1c1ccccc1	1	-26	-2	-4	55*	0
Cc1oc2c(CN3CCCC3)c(O)ccc2c(=O)c1-c1ccccc1	0	-19	-1	8	14	-4
COC(=O)c1c(O)cc(C(C)(C)C)n(-c2ccc(F)cc2)c1=O	-1	37*	-2	2	-1	3
Cc1ccc(C)c(OCCn2cc(C(=O)O)c3ccccc32)c1	17	0	1	23	1	-9
CN(c1ccccc1)S(=O)(=O)c1ccc(NC(=O)c2nc(S(C)(=O)=O)ncc2Cl)cc1	21	-14	2	31*	78*	-12
CN(C)CC(c1ccccc1)c1ccccc1	0	-2	-19	14	3	-6
Cc1nc(-c2cccc(NC(=O)C3CCCCC3)c2)cs1	3	8	-1	-29	-16	26*
C=C[C@@H]1c2cc(C)ccc2N(S(=O)(=O)c2ccc(C)cc2)[C@H](c2ccc(OC(C)=O)cc2)C1(C#N)C#N	1	-2	1	4	0	0
O=C(CCc1ccccn1)N1CCCC(N2CCN(c3ccc(F)cc3)CC2)C1 (configuration not stated)	1	-1	-4	-2	2	1
Cc1cc(C)n(-c2ncc3c(n2)N(CCO)CCOC3=O)n1	7	-5	-3	20	4	-11
O=C(Nc1cccc(Cl)c1N1CCOCC1)c1cccs1	4	0	0	-7	-6	12
COc1ccccc1NC(=O)CSc1nnc(-c2ccncc2)o1	2	6	-2	-3	-9	23*
CC(C)c1ccc(CNc2ccc(N3CCOCC3)cc2)cc1	1	-5	-3	-1	2	4
O=C(O)c1cccnc1C(=O)c1ccccc1	0	-11	0	8	-2	2
O=C(NCc1cccnc1)C(=O)C1C(=O)Nc2ccccc21 (configuration not stated)	2	1	4	-13	-17	18*
O=C(Cc1ccccc1)Nc1cccnc1	0	14	-1	-2	3	7
